Test results from ChEMBL document CHEMBL4177755, “Combating Drug-Resistant Fungi with Novel Imperfectly Amphipathic Palindromic Peptides” (J Med Chem, 2018).
Bridge positions count the residues as written; N and C are the ends. Square brackets hold non-standard residues; d marks the D form. Peptide text beside a SMILES is read from it. * marks the point of attachment. X1 = CC[C@H](C)CCCCC(=O)*; Dab = NCC[C@H](N)C(=O)O

Legend:
Escherichia coli [1] = assay: Antibacterial activity against Escherichia coli ATCC 25922 after 18 hrs in presence of FeCl3 by broth dilution method; format: functional; conditions: ATCC 25922, 18 h
Staphylococcus aureus [2] = assay: Bactericidal activity against Staphylococcus aureus ATCC 25923; format: functional; conditions: read-out: MBC99.9
Summary of the method: (§1)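 Wells from the 24 h, 37 °C MHB microdilution plates (bacteria at a final (0.5−1) × 10^5 CFU/mL; peptide diluted in 0.2% BSA) were plated on agar and incubated overnight. MBC is the lowest concentration killing >99.9% of cells. Each test was reproduced at least 3 times.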

Staphylococcus aureus [3] = assay: Antibacterial activity against methicillin-resistant Staphylococcus aureus ATCC 4330 after 24 hrs; format: functional; conditions: ATCC 4330, 24 h
Summary of the method: (§2)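 Modified NCCLS broth microdilution. Mid-log bacteria at (0.5−1) × 10^5 CFU/mL in MHB were mixed 1:1 with peptide serially diluted in 0.2% BSA and incubated 24 h at 37 °C. Absorbance was read at 492 nm; MIC is the lowest concentration inhibiting 95% of growth. At least 3 repeats.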

Escherichia coli [4] = assay: Antibacterial activity against Escherichia coli ATCC 25922 after 18 hrs in presence of MgCl2 by broth dilution method; format: functional; conditions: ATCC 25922, 18 h
Escherichia coli [5] = assay: Antibacterial activity against Escherichia coli ATCC 25922 after 18 hrs in presence of 12.5% human heat-inactivated serum by broth dilution method; format: functional; conditions: ATCC 25922, 18 h
Staphylococcus aureus [6] = assay: Antibacterial activity against Staphylococcus aureus ATCC 29213 after 24 hrs; format: functional; conditions: ATCC 29213, 24 h; summary of the method: as §2
Escherichia coli [7] = assay: Antibacterial activity against Escherichia coli ATCC 25922 after 18 hrs in presence of NaCl by broth dilution method; format: functional; conditions: ATCC 25922, 18 h
Escherichia coli [8] = assay: Antibacterial activity against Escherichia coli ATCC 25922 after 24 hrs; format: functional; conditions: ATCC 25922, 24 h
Summary of the method: (§3)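 Broth microdilution. Mid-log bacteria in MHB at a final (0.5−1) × 10^5 CFU/mL were mixed with equal volumes of peptide serially diluted in 0.2% BSA. Plates were incubated 24 h at 37 °C and read at A492. MIC is the lowest concentration inhibiting 95% of growth. Each test was repeated at least 3 times.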

Escherichia coli [9] = assay: Bactericidal activity against Escherichia coli 1005; format: functional; conditions: read-out: MBC99.9; summary of the method: as §1
Escherichia coli [10] = assay: Antibacterial activity against Escherichia coli ATCC 25922 after 18 hrs in presence of KCl by broth dilution method; format: functional; conditions: ATCC 25922, 18 h
Salmonella typhimurium [11] = assay: Bactericidal activity against Salmonella typhimurium ATCC 14028; format: functional, Salmonella enterica subsp. enterica serovar Typhimurium; conditions: Salmonella enterica, read-out: MBC99.9; summary of the method: as §1
[12] = Antibacterial activity against Salmonella pullorum ATCC 7913 after 24 hrs; format: functional, Salmonella enterica subsp. enterica serovar Pullorum; conditions: Salmonella enterica, ATCC 7913, 24 h; summary of the method: as §3
Escherichia coli [13] = assay: Bactericidal activity against Escherichia coli ATCC 25922; format: functional; conditions: read-out: MBC99.9; summary of the method: as §1
Escherichia coli [14] = assay: Antibacterial activity against Escherichia coli ATCC 25922 after 18 hrs in presence of 25% human heat-inactivated serum by broth dilution method; format: functional; conditions: ATCC 25922, 18 h
Escherichia coli [15] = assay: Antibacterial activity against Escherichia coli ATCC 25922 after 18 hrs in presence of CaCl2 by broth dilution method; format: functional; conditions: ATCC 25922, 18 h
[16] = system: Staphylococcus epidermidis; assay: Bactericidal activity against Staphylococcus epidermidis ATCC 12228; format: functional; conditions: read-out: MBC99.9; summary of the method: as §1
Staphylococcus aureus [17] = assay: Antibacterial activity against Staphylococcus aureus ATCC 25923 after 24 hrs; format: functional; conditions: ATCC 25923, 24 h; summary of the method: as §2
[18] = system: Staphylococcus epidermidis; assay: Antibacterial activity against Staphylococcus epidermidis ATCC 12228 after 24 hrs; format: functional; conditions: ATCC 12228, 24 h; summary of the method: as §3
Staphylococcus aureus [19] = assay: Bactericidal activity against methicillin-resistant Staphylococcus aureus ATCC 4330; format: functional; conditions: read-out: MBC99.9
Summary of the method: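 Bacteria at (0.5−1) × 10^5 CFU/mL in MHB were exposed to serially diluted peptide (0.2% BSA) for 24 h at 37 °C, then 50 μL aliquots were plated on agar overnight. MBC is the lowest concentration killing >99.9% of cells. At least 3 repeats.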

Escherichia coli [20] = assay: Antibacterial activity against Escherichia coli ATCC 25922 after 18 hrs in presence of NH4Cl by broth dilution method; format: functional; conditions: ATCC 25922, 18 h
Escherichia coli [21] = assay: Antibacterial activity against Escherichia coli ATCC 25922 after 18 hrs in presence of ZnCl2 by broth dilution method; format: functional; conditions: ATCC 25922, 18 h
Staphylococcus aureus [22] = assay: Bactericidal activity against Staphylococcus aureus ATCC 29213; format: functional; conditions: read-out: MBC99.9; summary of the method: as §1
[23] = Bactericidal activity against Salmonella pullorum ATCC 7913; format: functional, Salmonella enterica subsp. enterica serovar Pullorum; conditions: Salmonella enterica, read-out: MBC99.9; summary of the method: as §1
Escherichia coli [24] = assay: Antibacterial activity against Escherichia coli 1005 after 24 hrs; format: functional; conditions: Escherichia coli, 1005, 24 h; summary of the method: as §3
Escherichia coli [25] = assay: Antibacterial activity against Escherichia coli ATCC 25922 after 18 hrs in presence of 50% human heat-inactivated serum by broth dilution method; format: functional; conditions: ATCC 25922, 18 h
Salmonella typhimurium [26] = assay: Antibacterial activity against Salmonella typhimurium ATCC 14028 after 24 hrs; format: functional, Salmonella enterica subsp. enterica serovar Typhimurium; conditions: Salmonella enterica, ATCC 14028, 24 h; summary of the method: as §3

CC[C@H](C)CCCCC(=O)N[C@@H](CCN)C(=O)N[C@H](C(=O)N[C@@H](CCN)C(=O)N[C@H]1CCNC(=O)[C@H]([C@@H](C)O)NC(=O)[C@H](CCN)NC(=O)[C@H](CCN)NC(=O)[C@H](CC(C)C)NC(=O)[C@@H](Cc2ccccc2)NC(=O)[C@H](CCN)NC1=O)[C@@H](C)O (X1-[Dab]T[Dab][Dab][Dab][dF]L[Dab][Dab]T; lactam 4-C)
2 µM: MIC (Escherichia coli [1]) | MIC (Escherichia coli [5]) | MIC95 (Escherichia coli [8]) | MBC (Escherichia coli [9]) | MIC (Escherichia coli [10]) | MBC (Salmonella typhimurium [11]) | MIC (Escherichia coli [14]) | MIC (Escherichia coli [15]) | MIC (Escherichia coli [20]) | MIC (Escherichia coli [21]) | MBC [23] | MIC95 (Salmonella typhimurium [26])
4 µM: MIC (Escherichia coli [4]) | MBC (Escherichia coli [13]) | MIC (Escherichia coli [25])
1 µM: MIC95 [12] | MIC95 (Escherichia coli [24])
32 µM: MBC [16] | MIC95 (Staphylococcus aureus [17]) | MIC95 [18]
64 µM: MBC (Staphylococcus aureus [2]) | MIC95 (Staphylococcus aureus [3]) | MIC95 (Staphylococcus aureus [6]) | MBC (Staphylococcus aureus [19]) | MBC (Staphylococcus aureus [22])
8 µM: MIC (Escherichia coli [7])
